Test results from ChEMBL document CHEMBL1142699 (J Med Chem, 2005).
Active and inactive are the calls of the source. No cut-off for these calls is given here. Numbered stars: 1 amine (or outer) side, 2 acyl side, 3 side chain; on linkers, the order of the positions; unused ones are H or OH. Square brackets hold non-standard residues; d marks the D form. Peptide text beside a SMILES is read from it. X1 = N[C@@H](Cc1ccccc1)CN(CC(=O)[*:2])[*:1]; Phe(4-F) = N[C@@H](Cc1ccc(F)cc1)C(=O)O

Legend:
[1] = target: Nociceptin receptor (Mus musculus) (UniProt P35377); test: (§1) Inhibition of electrically evoked contraction of mouse vas deferens; format: functional
Sequence of Nociceptin receptor (Mus musculus) (P35377 whole entry): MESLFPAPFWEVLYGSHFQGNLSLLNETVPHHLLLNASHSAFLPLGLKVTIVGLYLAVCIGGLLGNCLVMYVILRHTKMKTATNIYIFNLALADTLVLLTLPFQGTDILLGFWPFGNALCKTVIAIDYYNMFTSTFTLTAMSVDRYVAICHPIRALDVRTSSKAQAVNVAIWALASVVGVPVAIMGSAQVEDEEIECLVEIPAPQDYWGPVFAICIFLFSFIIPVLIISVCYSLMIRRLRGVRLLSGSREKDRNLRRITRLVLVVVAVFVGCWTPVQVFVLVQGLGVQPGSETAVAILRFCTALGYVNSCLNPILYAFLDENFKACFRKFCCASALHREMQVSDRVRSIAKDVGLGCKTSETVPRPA
In short: (§2)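 Vas deferens from male Swiss mice (25-30 g), in Mg2+-free Krebs at 33 °C under 0.3 g resting tension. Field-stimulated with 1 ms supramaximal pulses at 0.05 Hz; twitches recorded isotonically. After ~1 h equilibration, cumulative concentration-response curves in 0.5 log steps. […] 5-8 experiments.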

[2] = target: Nociceptin receptor (Cavia porcellus) (UniProt P47748); test: Inhibition of electrically evoked contraction of guinea pig ileum at 10 uM; format: functional, tissue-based
Sequence of Nociceptin receptor (Cavia porcellus) (P47748 whole entry): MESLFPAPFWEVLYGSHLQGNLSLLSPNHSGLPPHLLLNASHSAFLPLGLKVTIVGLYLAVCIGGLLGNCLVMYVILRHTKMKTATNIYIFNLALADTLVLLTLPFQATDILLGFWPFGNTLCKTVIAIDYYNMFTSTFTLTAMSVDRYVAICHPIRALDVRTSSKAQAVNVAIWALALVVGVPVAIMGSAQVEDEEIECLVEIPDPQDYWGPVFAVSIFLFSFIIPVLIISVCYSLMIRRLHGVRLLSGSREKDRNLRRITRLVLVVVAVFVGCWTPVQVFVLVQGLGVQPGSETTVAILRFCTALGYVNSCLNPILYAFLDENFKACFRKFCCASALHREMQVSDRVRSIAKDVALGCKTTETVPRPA

[3] = target: Nociceptin receptor (Cavia porcellus) (UniProt P47748); test: Maximal inhibition of electrically evoked contraction of guinea pig ileum at 10 uM; format: functional, tissue-based
[4] = target: Nociceptin receptor (Mus musculus) (UniProt P35377); test: Antagonistic potency against N/OFQ in electrically evoked contraction of mouse vas deferens at 10 uM; format: functional, tissue-based
In short: (§3)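 Male Swiss mice (25-30 g). Vas deferens in 5 mL baths of Mg2+-free Krebs at 33 °C, 0.3 g tension, field-stimulated with supramaximal 1 ms pulses at 0.05 Hz, isotonic recording.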

[5] = target: Nociceptin receptor (Cavia porcellus) (UniProt P47748); test: Antagonistic potency against N/OFQ in electrically evoked contractions of guinea pig ileum at 10 uM; format: functional, tissue-based
[6] = target: Nociceptin receptor (Mus musculus) (UniProt P35377); test: Maximal inhibition of electrically evoked contraction of mouse vas deferens at 10 uM; format: functional, tissue-based
Nociceptin receptor [7] = target: Nociceptin receptor (Mus musculus, UniProt P35377); test: as §1; format: functional; in short: as §2
Sequence of Nociceptin receptor (Mus musculus, UniProt P35377) (P35377 whole entry): as the sequence (P35377 whole entry) above

Nociceptin receptor [8] = target: T1, Nociceptin receptor (Homo sapiens, UniProt P41146); test: Receptor binding affinity for recombinant human N/OFQ peptide receptor (NOP) expressed in chinese hamster ovary cells; format: cell-based, CHO
T1 sequence (P41146 whole entry): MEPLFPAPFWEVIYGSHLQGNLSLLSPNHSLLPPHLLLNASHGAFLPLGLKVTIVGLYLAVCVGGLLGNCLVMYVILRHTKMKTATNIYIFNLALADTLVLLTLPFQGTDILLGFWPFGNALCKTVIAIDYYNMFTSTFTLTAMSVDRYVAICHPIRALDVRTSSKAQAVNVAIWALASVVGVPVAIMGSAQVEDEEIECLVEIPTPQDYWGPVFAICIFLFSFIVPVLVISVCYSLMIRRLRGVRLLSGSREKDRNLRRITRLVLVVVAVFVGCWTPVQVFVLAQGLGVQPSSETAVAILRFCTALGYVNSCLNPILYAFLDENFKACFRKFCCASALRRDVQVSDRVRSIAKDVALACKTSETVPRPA

Nociceptin receptor [9] = target: T1, Nociceptin receptor; test: Agonist potency against GTPgammaS binding in CHO cell membranes expressing the human NOP receptor (CHOhNOP)
Nociceptin receptor [10] = target: T1, Nociceptin receptor; test: Inhibition of forskolin stimulated cAMP levels in CHO cells expressing the human NOP receptor (CHOhNOP)
Nociceptin receptor [11] = target: T1, Nociceptin receptor; test: Agonist potency against GTPgammaS binding in CHO cell membranes expressing the human NOP receptor (CHOhNOP) at 0.1 uM
In short: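 CHOhNOP membranes (20 µg) incubated 1 h at 30 °C with gentle shaking in 50 mM Tris-HCl, 1 mM MgCl2, 100 mM NaCl, 0.2 mM EGTA, 1 mg/mL BSA, 150 µM bacitracin, 10 µM peptidase inhibitors, 100 µM GDP, 150 pM GTPγ[35S]. Nonspecific binding with 10 µM GTPγS; vacuum filtration. Data as stimulation factors (ligand/basal specific DPM); pEC50 derived.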

[12] = target: Nociceptin receptor (Mus musculus) (UniProt P35377); test: Inhibition of electrically evoked contraction of mouse vas deferens at 10 uM; format: functional
Nociceptin receptor [13] = target: T1, Nociceptin receptor; details: CHO
[14] = target: Nociceptin receptor (Mus musculus) (UniProt P35377); test: Antagonistic potency against N/OFQ in electrically evoked contraction of mouse vas deferens at 1 uM; format: functional, tissue-based; in short: as §3
Nociceptin receptor [15] = target: T1, Nociceptin receptor; test: Inhibition of forskolin stimulated cAMP levels in CHO […] expressing the human NOP receptor (CHOhNOP); format: functional, cell-based
Nociceptin receptor [16] = target: T1, Nociceptin receptor; test: Antagonistic potency against N/OFQ induced GTPgammaS binding to human NOP receptor expressed in CHO cell membranes at 0.1 uM; format: functional
[17] = target: Nociceptin receptor (Cavia porcellus) (UniProt P47748); test: Antagonistic potency against N/OFQ in electrically evoked contractions of guinea pig ileum at 1 uM; format: functional, tissue-based
Nociceptin receptor [18] = target: T1, Nociceptin receptor; test: Agonist potency against GTPgammaS binding in CHO cell membranes expressing human NOP receptor (CHOhNOP)
In short: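 Membranes from CHO cells stably expressing human NOP, homogenized in 50 mM Tris-HCl/0.2 mM EGTA. 20 µg homogenate, 1 h at 30 °C. Buffer: Tris-HCl, 1 mM MgCl2, 100 mM NaCl, 0.2 mM EGTA, BSA, bacitracin, 10 µM peptidase inhibitors, 100 µM GDP, 150 pM GTPγ[35S]. Nonspecific binding defined with 10 µM GTPγS.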

CC(C)C[C@H](NC(=O)[C@H](CCCCN)NC(=O)[C@H](CCCN=C(N)N)NC(=O)[C@H](C)NC(=O)[C@H](CO)NC(=O)[C@H](CCCCN)NC(=O)[C@H](CCCN=C(N)N)NC(=O)[C@H](C)NC(=O)CNC(=O)[C@@H](NC(=O)[C@H](Cc1ccccc1)NC(=O)CNC(=O)CNC(=O)CNCc1ccccc1)[C@@H](C)O)C(=O)N[C@@H](C)C(=O)N[C@@H](CC(N)=O)C(=O)N[C@@H](CCC(N)=O)C(N)=O
Log EC50 [1]: inactive | Log EC50 [2]: inactive | Emax [3]: inactive | pKb [4]: 6.07 | pKb [5]: 6.21 | Emax [6]: inactive

C[C@H](NC(=O)CNC(=O)[C@@H](NC(=O)[C@H](Cc1ccc(F)cc1)NC(=O)CNC(=O)CNC[C@@H](N)Cc1ccccc1)[C@@H](C)O)C(=O)N[C@@H](CCCN=C(N)N)C(=O)N[C@@H](CCCCN)C(=O)N[C@@H](CO)C(=O)N[C@@H](C)C(=O)N[C@@H](CCCN=C(N)N)C(=O)N[C@@H](CCCCN)C(=O)N[C@@H](CCCN=C(N)N)C(=O)N[C@@H](CCCCN)C(=O)N[C@@H](CC(N)=O)C(=O)N[C@@H](CCC(N)=O)C(N)=O (H-[X1]G[Phe(4-F)]TGARKSARKRKNQ-NH2)
EC50 (Nociceptin receptor [7]): 1020 pM | Ki (Nociceptin receptor [8]): 20 pM | EC50 (Nociceptin receptor [9]): 209 pM | EC50 (Nociceptin receptor [10]): 302 pM

C[C@H](NC(=O)CNC(=O)[C@@H](NC(=O)[C@H](Cc1ccccc1)NC(=O)CNC(=O)CNC(=O)CNCc1ccccc1)[C@@H](C)O)C(=O)N[C@@H](CCCN=C(N)N)C(=O)N[C@@H](CCCCN)C(=O)N[C@@H](CO)C(=O)N[C@@H](C)C(=O)N[C@@H](CCCN=C(N)N)C(=O)N[C@@H](CCCCN)C(=O)N[C@@H](CCCN=C(N)N)C(=O)N[C@@H](CCCCN)C(=O)N[C@@H](CC(N)=O)C(=O)N[C@@H](CCC(=O)N(N)N)C(=O)NN
Log EC50 (Nociceptin receptor [11]): inactive | Log EC50 [12]: inactive | pKb (Nociceptin receptor [13]): 7.11 | pKb [14]: 7.24 | Log EC50 (Nociceptin receptor [15]): inactive | Log EC50 [2]: inactive | pKb (Nociceptin receptor [16]): 9.13 | Emax [3]: inactive | Emax [6]: inactive | pKb [17]: 6.79

C[C@H](NC(=O)CNC(=O)[C@@H](NC(=O)[C@H](Cc1ccc(F)cc1)NC(=O)CNC(=O)CNC(=O)CNCc1ccccc1)[C@@H](C)O)C(=O)N[C@@H](CCCN=C(N)N)C(=O)N[C@@H](CCCCN)C(=O)N[C@@H](CO)C(=O)N[C@@H](C)C(=O)N[C@@H](CCCN=C(N)N)C(=O)N[C@@H](CCCCN)C(=O)N[C@@H](CCCN=C(N)N)C(=O)N[C@@H](CCCCN)C(=O)N[C@@H](CC(N)=O)C(=O)N[C@@H](CCC(N)=O)C(N)=O
Ki (Nociceptin receptor [8]): 25.1 pM | EC50 (Nociceptin receptor [18]): 407 pM | EC50 (Nociceptin receptor [10]): 4900 pM
